# In ChEMBL document CHEMBL5042548, “Multiparameter Optimization of Oxidative Phosphorylation Inhibitors for the Treatment of Pancreatic Cancer” (J Med Chem, 2022):
# Active and inactive are the calls of the source. The calls are words filed in the database; no cut-off is given here.
# Legend:
# MIA PaCa-2 [1] = experiment: Cytotoxicity against human MIA PaCa-2 cells assessed as inhibition of cell growth incubated for overnight in glucose-containing medium followed by compound addition and measured after 7 days by MTT assay; assay type: functional, cell-based; details: MIA PaCa-2, 168 h
# Procedure, shortened: (§1)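 7-day MTT in glucose medium (RPMI 1640 + 10% FBS). Seeding is 200 cells/well for MIA PaCa-2 and 300 cells/well for BxPC-3, overnight at 37 °C, 5% CO2, before compound. MTT 3 mg/mL is added for 4 h, then DMSO, and absorbance is read at 570 nm. IC50 is by nonlinear regression; ≥3 independent experiments.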
# BXPC-3 = experiment: Cytotoxicity against human BXPC-3 cells assessed as inhibition of cell growth incubated for overnight in glucose-containing medium followed by compound addition and measured after 7 days by MTT assay; assay type: functional, cell-based; details: BXPC-3, 168 h; procedure, shortened: as §1
# MIA PaCa-2 [2] = experiment: Cytotoxicity against human MIA PaCa-2 cells assessed as inhibition of cell growth incubated for overnight in glucose-containing medium followed by compound addition and measured after 3 days by MTT assay; assay type: functional, cell-based; details: MIA PaCa-2, 72 h
# Procedure, shortened: (§2)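 MIA PaCa-2 3-day MTT in glucose medium (RPMI 1640 + 10% FBS) or galactose medium (glucose-free RPMI + 10 mM galactose + 10% FBS). Galactose wells are seeded at 8000 cells/well. MTT read-out is at 570 nm after DMSO solubilization. IC50 is by nonlinear regression; ≥3 independent experiments.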
# MIA PaCa-2 [3] = experiment: Cytotoxicity against human MIA PaCa-2 cells assessed as inhibition of cell growth incubated for overnight in galactose-containing medium followed by compound addition and measured after 3 days by MTT assay; assay type: functional, cell-based; details: MIA PaCa-2, 72 h; procedure, shortened: as §2
# [4] = Metabolic stability in mouse liver microsomes assessed as half life at 10 uM measured up to 60 mins in presence of NADPH by LC-MS/MS analysis; assay type: ADME, Microsome; details: for t1/2: microsomes, 1 h, 10 µM; for half-life at 10 µM: liver microsomes
# [5] = Metabolic stability in human liver microsomes assessed as half life at 10 uM measured up to 60 mins in presence of NADPH by LC-MS/MS analysis; assay type: ADME, Microsome; details: for t1/2: microsomes, 1 h, 10 µM; for half-life at 10 µM: liver microsomes
# [6] = Inhibition of oxidative phosphorylation in human MIA PaCa-2 cells assessed as reduction in ATP production incubated for 24 hrs in glucose-containing medium by celltiter-glo luminescence cell viability assay; assay type: functional, cell-based; details: MIA PaCa-2, 24 h
# Procedure, shortened: (§3)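 MIA PaCa-2 cells are seeded at 10000 cells/well in glucose RPMI + 10% FBS or in glucose-free RPMI + 10 mM galactose + 10% FBS. Total ATP is measured by CellTiter-Glo luminescence 24 h after compound. IC50 is by nonlinear regression; ≥3 independent experiments.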
# [7] = Inhibition of oxidative phosphorylation in human MIA PaCa-2 cells assessed as reduction in ATP production incubated for 24 hrs in galactose-containing medium by celltiter-glo luminescence cell viability assay; assay type: functional, cell-based; details: MIA PaCa-2, 24 h; procedure, shortened: as §3
# Panc02 = experiment: Antitumor activity against mouse Panc02 cells allografted in C57BL/6 mouse syngeneic model assessed as tumor growth inhibition at 2.5 mg/kg, ip administered once daily for 28 days and measured twice per week; assay type: functional, organism-based; details: time 28.0 day
# Procedure, shortened: (§4)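 Female C57BL/6 mice, 6-10 weeks old, get 5×10^6 Pan02 cells s.c. in the right flank and are randomized at ~100 mm3 (n = 5/group). Dosing is daily for 28 days. Vehicle is 10% DMSO/50% PG/40% saline, except 15 mg/kg uses 10% DMSO/60% PG/30% saline. Caliper volume (length×width²)/2 and body weight are recorded twice weekly.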
# [8] = Toxicity in C57BL/6 mouse allografted with mouse Panc02 cells assessed as body weight loss at 2.5 mg/kg, ip administered once a day for 28 days and measured twice per week; assay type: organism-based; details: in vivo, 672 h, time 28 day; procedure, shortened: as §4
# [9] = Toxicity in C57BL/6 mouse allografted with mouse Panc02 cells assessed as drug tolerability at 2.5 mg/kg, ip administered once a day for 28 days; assay type: organism-based; details: in vivo, 672 h, time 28 day
# [10] = Toxicity in C57BL/6 mouse allografted with mouse Panc02 cells assessed as body weight loss at 15 mg/kg, ip administered once a day for 28 days and measured twice per week; assay type: organism-based; details: in vivo, 672 h, time 28 day; procedure, shortened: as §4
# [11] = Toxicity in C57BL/6 mouse allografted with mouse Panc02 cells assessed as drug tolerability at 15 mg/kg, ip administered once a day for 28 days; assay type: organism-based; details: in vivo, 672 h, time 28 day
# [12] = Toxicity in C57BL/6 mouse allografted with mouse Panc02 cells assessed as body weight loss at 7.5 mg/kg, ip administered once a day for 28 days and measured twice per week; assay type: organism-based; details: in vivo, 672 h, time 28 day; procedure, shortened: as §4
# [13] = Toxicity in C57BL/6 mouse allografted with mouse Panc02 cells assessed as drug tolerability at 7.5 mg/kg, ip administered once a day for 28 days; assay type: organism-based; details: in vivo, 672 h, time 28 day
Structure (SMILES),IC50 (MIA PaCa-2 [1]),IC50 (BXPC-3),IC50 (MIA PaCa-2 [2]),IC50 (MIA PaCa-2 [3]),other results
CCN(CC)S(=O)(=O)c1ccc(S(=O)(=O)N2CCC[C@@H](C(=O)N3CCS(=O)(=O)CC3)C2)cc1,900 nM,4430 nM,> 10000 nM,220 nM,–
CCN(CC)S(=O)(=O)c1ccc(S(=O)(=O)N2CCC[C@@H](C(=O)N3CCC(OC)CC3)C2)cc1,140 nM,1420 nM,> 10000 nM,50 nM,–
CCC(CC)S(=O)(=O)c1ccc(S(=O)(=O)N2CCC[C@@H](C(=O)N3CCC(F)(F)CC3)C2)cc1,13 nM,40 nM,–,–,t1/2 [4]: 8.7 min; t1/2 [5]: 17.1 min
O=C([C@@H]1CCCN(S(=O)(=O)c2ccc(S(=O)(=O)N3CC[C@H](O)C3)cc2)C1)N1CCC(F)(F)CC1,590 nM,580 nM,–,–,–
CCP(=O)(CC)c1ccc(S(=O)(=O)N2CCC[C@@H](C(=O)N3CCC(F)(F)CC3)C2)cc1,21500 nM,> 30000 nM,–,–,–
CCN(CC)S(=O)(=O)c1ccc(S(=O)(=O)N2CCC[C@@H](C(=O)N[C@H]3CC[C@@H](OC)CC3)C2)cc1,960 nM,2150 nM,> 10000 nM,590 nM,–
O=C([C@@H]1CCCN(S(=O)(=O)c2ccc(S(=O)(=O)C3COC3)cc2)C1)N1CCC(F)(F)CC1,110 nM,361 nM,–,–,–
CCN(CC)S(=O)(=O)c1ccc(S(=O)(=O)N2CCC[C@@H](C(=O)NC3CCOCC3)C2)cc1,3770 nM,8570 nM,> 10000 nM,1350 nM,–
O=C([C@@H]1CCCN(S(=O)(=O)c2ccc(S(=O)(=O)C3CCC3)cc2)C1)N1CCC(F)(F)CC1,9 nM,78 nM,> 3000 nM,12.6 nM,half-life at 10 µM [4]: 44 min; half-life at 10 µM [5]: > 60 min; IC50 [6]: > 3000 nM; IC50 [7]: 15.8 nM; Activity (Panc02): Active; Activity [8]: Non-Toxic; Activity [9]: Non-Toxic
FC(F)(F)c1ccc(/C=C/c2nc(COc3ccc(CCCCn4ccnn4)cc3)co2)cc1 [MUBRITINIB],51 nM,–,–,–,–
CCN(CC)S(=O)(=O)c1ccc(S(=O)(=O)N2CCC[C@@H](C(=O)N3CCC(F)(F)CC3)C2)cc1,16 nM,120 nM,> 10000 nM,19 nM,t1/2 [4]: 2.6 min; half-life at 10 µM [5]: 2.74 min; IC50 [6]: > 3000 nM; IC50 [7]: 21.3 nM
O=C([C@@H]1CCCN(S(=O)(=O)c2ccc(S(=O)(=O)C3CC3)cc2)C1)N1CCC(F)(F)CC1,26 nM,129 nM,–,–,–
CC(C)NS(=O)(=O)c1ccc(S(=O)(=O)N2CCC[C@@H](C(=O)N3CCC(F)(F)CC3)C2)cc1,350 nM,470 nM,–,–,t1/2 [4]: 23.1 min; t1/2 [5]: 19.7 min
CCN(CC)S(=O)(=O)c1ccc(S(=O)(=O)N2CCC[C@@H](C(=O)N3CCC(C(F)(F)F)CC3)C2)cc1,320 nM,370 nM,> 10000 nM,110 nM,–
CP(C)(=O)c1ccc(S(=O)(=O)N2CCC[C@@H](C(=O)N3CCC(F)(F)CC3)C2)cc1,> 30000 nM,> 30000 nM,–,–,–
CC(C)CS(=O)(=O)c1ccc(S(=O)(=O)N2CCC[C@@H](C(=O)N3CCC(F)(F)CC3)C2)cc1,80 nM,311 nM,–,–,–
CCN(CC)S(=O)(=O)c1ccc(S(=O)(=O)N2CCC[C@@H](C(=O)N3CCC(C(F)F)CC3)C2)cc1,420 nM,450 nM,> 10000 nM,140 nM,–
CCN(CC)S(=O)(=O)c1ccc(S(=O)(=O)N2CCC[C@@H](C(=O)N3CC[C@H](OC)C3)C2)cc1,2460 nM,6750 nM,> 10000 nM,460 nM,–
CCN(CC)S(=O)(=O)c1ccc(S(=O)(=O)N2CCC[C@@H](C(=O)N[C@H]3CC[C@H](OC)CC3)C2)cc1,1350 nM,2000 nM,> 10000 nM,2290 nM,–
CCN(CC)S(=O)(=O)c1ccc(S(=O)(=O)N2CCC[C@@H](C(=O)N3CCC(O)CC3)C2)cc1,870 nM,4710 nM,> 10000 nM,230 nM,–
CCOC(=O)[C@@H]1CCCN(S(=O)(=O)c2ccc(S(=O)(=O)N(CC)CC)cc2)C1,–,–,–,–,GI50 (MIA PaCa-2 [1]; time 7 day): 600 nM
CCN(CC)S(=O)(=O)c1ccc(S(=O)(=O)N2CCC[C@@H](C(=O)N3CC[C@@H](OC)C3)C2)cc1,3910 nM,11500 nM,> 10000 nM,1070 nM,–
CCN(CC)S(=O)(=O)c1ccc(S(=O)(=O)N2CCC[C@@H](C(=O)N[C@H]3CCOC3)C2)cc1,1670 nM,5270 nM,> 10000 nM,290 nM,–
O=C([C@@H]1CCCN(S(=O)(=O)c2ccc(S(=O)(=O)N3CC[C@@H](O)C3)cc2)C1)N1CCC(F)(F)CC1,210 nM,330 nM,> 3000 nM,135 nM,half-life at 10 µM [4]: 26.2 min; half-life at 10 µM [5]: 31 min; IC50 [6]: > 3000 nM; IC50 [7]: 123 nM; Activity [10]: Non-Toxic; Activity [11]: Non-Toxic
CCN(CC)S(=O)(=O)c1ccc(S(=O)(=O)N2CCC[C@@H](C(=O)N3CCC(COC)CC3)C2)cc1,250 nM,1360 nM,> 10000 nM,50 nM,–
CCN(CC)S(=O)(=O)c1ccc(S(=O)(=O)N2CCC[C@@H](C(=O)N[C@@H]3CCOC3)C2)cc1,750 nM,2270 nM,> 10000 nM,100 nM,–
CCN(CC)C(=O)c1ccc(S(=O)(=O)N2CCC[C@@H](C(=O)N3CCC(F)(F)CC3)C2)cc1,70 nM,240 nM,–,–,–
CCN(CC)S(=O)(=O)c1ccc(S(=O)(=O)N2CCC[C@@H](C(=O)N3CCOCC3)C2)cc1,350 nM,790 nM,> 10000 nM,160 nM,–
CN(C)S(=O)(=O)c1ccc(S(=O)(=O)N2CCC[C@@H](C(=O)N3CCC(F)(F)CC3)C2)cc1,–,560 nM,> 3000 nM,72.4 nM,half-life at 10 µM [4]: 32 min; half-life at 10 µM [5]: > 60 min; IC50 [6]: > 3000 nM; IC50 [7]: 78.9 nM; Activity [12]: Non-Toxic; Activity [13]: Non-Toxic
